From ChEMBL document CHEMBL4414651, “Discovery and Optimization of Salicylic Acid-Derived Sulfonamide Inhibitors of the WD Repeat-Containing Protein 5-MYC Protein-Protein Interaction” (J Med Chem, 2019)
Active and inactive are the calls of the source. The rule behind the calls is not given here.

Assays:
[1] = molecular target: T1, WD repeat-containing protein 5 (Homo sapiens, UniProt P61964)
[2] = molecular target: T1, WD repeat-containing protein 5; assay: Binding affinity to WDR5 (unknown origin) assessed as inhibition of WDR5-MLL1 protein-protein interaction by TR-FRET assay
[3] = molecular target: T1, WD repeat-containing protein 5; assay: Binding affinity to N-terminal FLAG-tagged human full-length WDR5 expressed in HEK293T cells harboring human C-terminal HA-tagged c-MYC assessed as disruption of WDR5-RBBP5 protein-protein interaction by SDS-PAGE based immunoblot assay; format: cell-based
Method in brief: (§1)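 HEK293 cells expressing FLAG-WDR5 and c-MYC-HA were kept in DMEM with 10% FBS, hygromycin B 50 μg/mL and puromycin 100 ng/mL. Lysates in Tris pH 8.0/NaCl/EDTA/1% Triton buffer were treated with compound at 50 μM or 6.25–50 μM. α-FLAG magnetic M2 beads, 2 h at 4 °C, then SDS-PAGE and α-RBBP5 immunoblot. Quantified against vehicle; at least two independent repeats.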

Homo sapiens = species: Homo sapiens; assay: Inhibition of human MLL1/WDR5/RBBP5/ASH2L/DPY30 complex assessed as reduction in histone methyl-transferase activity using H3-peptide as substrate
[4] = molecular target: T1, WD repeat-containing protein 5; assay: Binding affinity to N-terminal FLAG-tagged human full-length WDR5 expressed in HEK293T cells harboring human C-terminal HA-tagged c-MYC assessed as disruption of WDR5-c-MYC protein-protein interaction at 50 uM by SDS-PAGE based immunoblot assay; format: cell-based
[5] = molecular target: T1, WD repeat-containing protein 5; assay: Binding affinity to N-terminal FLAG-tagged human full-length WDR5 expressed in HEK293T cells harboring human C-terminal HA-tagged c-MYC assessed as disruption of WDR5-c-MYC protein-protein interaction by SDS-PAGE based immunoblot assay; format: cell-based
[6] = molecular target: T1, WD repeat-containing protein 5; assay: Binding affinity to N-terminal FLAG-tagged human full-length WDR5 expressed in HEK293T cells harboring human C-terminal HA-tagged c-MYC assessed as disruption of WDR5-RBBP5 protein-protein interaction at 50 uM by SDS-PAGE based immunoblot assay; format: cell-based; method in brief: as §1
[7] = Solubility of the compound; format: physicochemical
Method in brief: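 Kinetic solubility, measured by an outside contract lab using a standard commercial assay format.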

[8] = Apparent permeability from apical to basolateral side in MDCK cells; format: ADME, cell-based, Canis lupus familiaris; conditions: dog
[9] = Protein binding in plasma (unknown origin) assessed as unbound fraction; format: ADME, cell-free
[10] = molecular target: T1, WD repeat-containing protein 5; assay: Binding affinity to N-terminal FLAG-tagged human full-length WDR5 […] assessed as change in melting temperature at 10 uM by differential scanning fluorimetry
Method in brief: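 Thermal shift (differential scanning fluorimetry) on WDR5, with compounds at 10 μM. Samples were run in triplicate, and ΔTm is the average melting-temperature shift read by fluorescence.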

[11] = Apparent permeability from basolateral to apical side in MDCK cells; format: ADME, cell-based, Canis lupus familiaris; conditions: dog

In the case of `N#CC1(c2cc(NS(=O)(=O)c3cc(Br)ccc3O)cc(C(=O)O)c2)CCC1`, the Kd [1] is reported as 229 nM and the inhibition [2] is reported as “inactive”.

In the case of `CNC(=O)c1cc(C2(C#N)CCC2)cc(NS(=O)(=O)c2cc(Br)cc(Cl)c2O)c1O`, the Activity [3] is reported as “Dose-dependent effect”, the inhibition (Homo sapiens) is reported as “Active” and the Activity [4] is reported as “Active”. For the same compound, the Kd [1] was 69 nM, the Activity [5] was “Dose-dependent effect” and the Activity [6] was “Active”. For the same compound, the solubility [7] was over 100 µM, the Papp [8] was 14 ×10⁻⁶ cm/s and the Fu [9] was under 0.0006%. It also gave a ΔTm [10] of 5.53 °C.

With `CNC(=O)c1cc(C2(C#N)CCCCC2)cc(NS(=O)(=O)c2cc(Br)ccc2O)c1O` the Kd [1] was 779 nM and the inhibition [2] was “inactive”.

For `N#CC1(c2cc(NS(=O)(=O)c3cc(Br)cc(Cl)c3O)c(O)c(C(=O)O)c2)CCCCC1`, the Activity [4] was “Active”, the Kd [1] was 38 nM and the Activity [6] was “Active”. The ΔTm [10] was 6.38 °C.

For `N#CC1(c2cc(NS(=O)(=O)c3cc(Br)cc(Cl)c3O)c(O)c(C(=O)O)c2)CCC1`, the Activity [3] was “Dose-dependent effect”, the inhibition (Homo sapiens) was “Active” and the Activity [4] was “Active”. The Kd [1] was 30 nM, the Activity [5] was “Dose-dependent effect” and the Activity [6] was “Active”. The solubility [7] was over 100 µM, the Papp [8] was 0.33 ×10⁻⁶ cm/s and the Fu [9] was under 0.0003%. For the same compound, the inhibition [2] was “inactive” and the ΔTm [10] was 6.68 °C.

With `O=C(O)c1cc(S(F)(F)(F)(F)F)cc(NS(=O)(=O)c2cc(Br)ccc2O)c1O` the Kd [1] was 47 nM and the inhibition [2] was “inactive”.

For `CNC(=O)c1cc(Cl)cc(NS(=O)(=O)c2cc(Br)ccc2O)c1O`, the inhibition (Homo sapiens) was “Active”, the Activity [4] was “Active” and the Kd [1] was 746 nM. The Activity [6] was “Active”, the solubility [7] was over 100 µM and the Papp [8] was 16.7 ×10⁻⁶ cm/s. It also gave a Fu [9] of under 0.0004% and a Papp [11] of 14.1 ×10⁻⁶ cm/s.

In the case of `N#CC1(c2ccc(O)c(NS(=O)(=O)c3cc(Br)ccc3O)c2)CC1`, the Kd [1] is reported as 852 nM and the inhibition [2] is reported as “inactive”.

In the case of `O=C(O)c1cc(C2CC2)cc(NS(=O)(=O)c2cc(Br)ccc2O)c1O`, the Activity [4] is reported as “Active”, the Kd [1] is reported as 184 nM and the Activity [6] is reported as “Active”. The inhibition [2] was “inactive”.

In the case of `N#CC1(c2ccc(O)c(NS(=O)(=O)c3cc(Br)ccc3O)c2)CCC1`, the inhibition (Homo sapiens) is reported as “Active”, the Kd [1] is reported as 289 nM and the solubility [7] is reported as over 100 µM. The Papp [8] was 27.8 ×10⁻⁶ cm/s, the Fu [9] was under 0.0005% and the ΔTm [10] was 2.63 °C.

With `N#CC1(c2cc(NS(=O)(=O)c3cc(Br)ccc3O)c(O)c(C(=O)O)c2)CCC1` the Activity [4] was “Active”, the Kd [1] was 67 nM and the Activity [6] was “Active”. It also gave a ΔTm [10] of 3.9 °C.

In the case of `CNC(=O)c1c(O)c(NS(=O)(=O)c2cc(Br)ccc2O)cc(C2CC2)c1F`, the inhibition (Homo sapiens) is reported as “Active”, the Kd [1] is reported as 1420 nM and the solubility [7] is reported as over 100 µM. It also gave a Papp [8] of 12.9 ×10⁻⁶ cm/s, a Fu [9] of under 0.0002% and a Papp [11] of 3.4 ×10⁻⁶ cm/s.

In the case of `O=C(O)c1cc(NS(=O)(=O)c2cc(Br)cc(Cl)c2O)cc(S(F)(F)(F)(F)F)c1`, the inhibition (Homo sapiens) is reported as “Active”, the Kd [1] is reported as 29 nM and the inhibition [2] is reported as “inactive”.

In the case of `O=C(O)c1cc(OC(F)(F)F)cc(NS(=O)(=O)c2cc(Br)cc(Cl)c2O)c1O`, the Kd [1] is reported as 51 nM and the inhibition [2] is reported as “inactive”.
